Data reported in ChEMBL document CHEMBL3784921, “Mimicking of Arginine by Functionalized N(ω)-Carbamoylated Arginine As a New Broadly Applicable Approach to Labeled Bioactive Peptides: High Affinity Angiotensin, Neuropeptide Y, Neuropeptide FF, and Neurotensin Receptor Ligands As Examples” (J Med Chem, 2016).
Values belong to the molecule of their own block, whether it stands above or below them. *1 amine or outer side, *2 acyl side, *3 side chain or, on linkers, in order; H or OH if unused. Where a SMILES comes first, the peptide text is derived from it. [ ]: non-standard residue; d: D form. X1 = CCC(=O)NCCCCNC(=O)/N=C(\N)NCCC[C@H](N[*:1])C(=O)[*:2]

Legend:
[1] = target: T1, Type-1 angiotensin II receptor (Homo sapiens, UniProt P30556); assay: Displacement of [3H]-Angiotensin 2 from human AT1 receptor transfected in CHOK1 cells preincubated for 30 mins with bovine serum albumin followed by radioligand addition by liquid scintillation counting; format: cell-based, CHO-K1
T1 sequence (P30556 whole entry): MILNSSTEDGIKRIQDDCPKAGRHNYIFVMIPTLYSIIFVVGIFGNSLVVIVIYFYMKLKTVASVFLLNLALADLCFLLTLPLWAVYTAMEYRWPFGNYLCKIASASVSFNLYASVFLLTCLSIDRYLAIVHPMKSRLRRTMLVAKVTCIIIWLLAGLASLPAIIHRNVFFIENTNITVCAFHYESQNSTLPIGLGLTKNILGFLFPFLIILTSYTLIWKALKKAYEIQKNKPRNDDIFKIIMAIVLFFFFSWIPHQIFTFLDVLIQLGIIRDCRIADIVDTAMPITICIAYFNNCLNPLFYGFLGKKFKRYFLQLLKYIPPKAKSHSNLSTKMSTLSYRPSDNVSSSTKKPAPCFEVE

[2] = target: T1, Type-1 angiotensin II receptor; assay: Displacement of [3H]-Asp-{Nomega-[N-(4-propanoylaminobutyl)aminocarbonyl]}Arg-ValTyr-Ile-His-Pro-Phe-OH Tris(hydrotrifluoroacetate) from human AT1 receptor transfected in CHO cells co-expressing Galpha16-mtAEQ after 2 hrs by liquid scintillation counting; format: cell-based
[3] = target: T2, Neurotensin receptor type 1 (Homo sapiens, UniProt P30989); assay: Binding affinity to human NTSR1 receptor transfected in CHO cells co-expressing Galpha16-mtAEQ after 2 hrs by liquid scintillation counting; format: cell-based
T2 sequence (P30989 whole entry): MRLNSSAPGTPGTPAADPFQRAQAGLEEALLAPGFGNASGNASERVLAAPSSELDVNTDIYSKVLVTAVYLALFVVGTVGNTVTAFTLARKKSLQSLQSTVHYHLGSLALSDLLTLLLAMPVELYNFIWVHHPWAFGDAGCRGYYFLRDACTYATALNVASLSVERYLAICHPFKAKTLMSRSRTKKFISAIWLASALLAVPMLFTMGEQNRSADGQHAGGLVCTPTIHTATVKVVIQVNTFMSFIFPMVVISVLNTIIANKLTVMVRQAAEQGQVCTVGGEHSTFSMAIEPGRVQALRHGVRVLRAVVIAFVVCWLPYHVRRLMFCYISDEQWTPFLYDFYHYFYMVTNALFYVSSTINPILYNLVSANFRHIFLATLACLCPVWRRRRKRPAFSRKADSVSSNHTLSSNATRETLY

[4] = target: T2, Neurotensin receptor type 1; assay: biochemical
[5] = target: T2, Neurotensin receptor type 1; assay: biochemical; remark: listed apart in the source
[6] = target: T1, Type-1 angiotensin II receptor; assay: biochemical
[7] = Binding affinity to AT1 receptor natively expressed in rat mesangial cells; format: cell-based
[8] = Chemical stability of compound at 200 uM at pH 7 at 21 degC after 24 to 48 hrs by reversed-phase HPLC analysis; format: physicochemical; conditions: buffer, pH 7, 200 µM
Procedure, shortened: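 Peptide incubated in phosphate buffer (PBS), pH 7.0, 21 °C, for 24 or 48 h. Remaining intact peptide assessed by reversed-phase HPLC chromatograms.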

[9] = Drug degradation in CHO cells expressing human AT1 receptor at 50 uM after 2 hrs by reversed-phase HPLC analysis; format: ADME, cell-based, Cricetulus griseus; conditions: chinese hamster, read-out: Drug degradation
Procedure, shortened: (§1)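 Stability tested under binding-assay conditions for up to 6 h: AT1 ligands with CHO-hAT1 cells and NTSR1 ligands with HT-29 cells. Samples analysed by reversed-phase HPLC chromatography.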

[10] = Drug degradation in CHO cells expressing human AT1 receptor at 50 uM after 6 hrs by reversed-phase HPLC analysis; format: ADME, cell-based, Cricetulus griseus; conditions: chinese hamster, read-out: Drug degradation; procedure, shortened: as §1
[11] = target: T1, Type-1 angiotensin II receptor; assay: Agonist activity at human AT1 receptor transfected in CHO cells co-expressing Galpha16-mtAEQ assessed as induction of intracellular Ca2+ mobilization by bioluminescence assay; format: functional, cell-based
[12] = target: T2, Neurotensin receptor type 1; assay: Agonist activity at NTSR1 in human HT-29 cells assessed as induction of intracellular Ca2+ mobilization by fura-2 dye-based spectrofluorimetric analysis; format: functional, cell-based; conditions: read-out: EC50
[13] = target: Neurotensin receptor type 2 (Homo sapiens, UniProt O95665); assay: Displacement of [3H]NT(8 to 13 residues) from human NTSR2 expressed in HEK293 cell membranes
Chain of Neurotensin receptor type 2 (O95665 whole entry, the tested form may be a part): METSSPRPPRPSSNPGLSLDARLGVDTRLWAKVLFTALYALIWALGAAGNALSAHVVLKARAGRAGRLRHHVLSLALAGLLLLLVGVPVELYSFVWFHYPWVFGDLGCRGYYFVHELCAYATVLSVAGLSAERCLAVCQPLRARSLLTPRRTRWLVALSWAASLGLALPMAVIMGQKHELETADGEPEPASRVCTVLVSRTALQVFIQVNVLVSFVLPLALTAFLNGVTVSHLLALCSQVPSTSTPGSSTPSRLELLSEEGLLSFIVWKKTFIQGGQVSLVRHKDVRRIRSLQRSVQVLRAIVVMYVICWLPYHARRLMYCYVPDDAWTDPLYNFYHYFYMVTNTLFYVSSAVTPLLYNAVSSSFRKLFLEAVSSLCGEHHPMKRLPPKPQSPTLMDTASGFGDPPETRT

[14] = target: T2, Neurotensin receptor type 1; assay: Displacement of [3H]-{Nomega-[N-(4-propanoylaminobutyl)aminocarbonyl]}Arg-Arg-ProTyr-Ile-Leu-OH Tris(hydrotrifluoroacetate) from human NTSR1 transfected in CHO cells co-expressing Galpha16-mtAEQ after 2 hrs by liquid scintillation counting; format: cell-based
[15] = Drug degradation in human HT-29 cells at 50 uM after 6 hrs by reversed-phase HPLC analysis; format: ADME, cell-based; conditions: read-out: Drug degradation; procedure, shortened: as §1
[16] = target: T2, Neurotensin receptor type 1; assay: Displacement of [3H]-{Nomega-[N-(4-propanoylaminobutyl)aminocarbonyl]}Arg-Arg-ProTyr-Ile-Leu-OH Tris(hydrotrifluoroacetate) from NTSR1 in human HT-29 cells after 2 hrs by liquid scintillation counting; format: cell-based
[17] = Drug degradation in human HT-29 cells at 50 uM after 2 hrs by reversed-phase HPLC analysis; format: ADME, cell-based; conditions: read-out: Drug degradation; procedure, shortened: as §1
[18] = target: T3, Neuropeptide FF receptor 2 (Homo sapiens, UniProt Q9Y5X5); assay: Displacement of [3H]EYE from human NPFF2 receptor expressed in CHO cell membranes after 1 hr by liquid scintillation spectrophotometric counting
T3 sequence (Q9Y5X5 whole entry): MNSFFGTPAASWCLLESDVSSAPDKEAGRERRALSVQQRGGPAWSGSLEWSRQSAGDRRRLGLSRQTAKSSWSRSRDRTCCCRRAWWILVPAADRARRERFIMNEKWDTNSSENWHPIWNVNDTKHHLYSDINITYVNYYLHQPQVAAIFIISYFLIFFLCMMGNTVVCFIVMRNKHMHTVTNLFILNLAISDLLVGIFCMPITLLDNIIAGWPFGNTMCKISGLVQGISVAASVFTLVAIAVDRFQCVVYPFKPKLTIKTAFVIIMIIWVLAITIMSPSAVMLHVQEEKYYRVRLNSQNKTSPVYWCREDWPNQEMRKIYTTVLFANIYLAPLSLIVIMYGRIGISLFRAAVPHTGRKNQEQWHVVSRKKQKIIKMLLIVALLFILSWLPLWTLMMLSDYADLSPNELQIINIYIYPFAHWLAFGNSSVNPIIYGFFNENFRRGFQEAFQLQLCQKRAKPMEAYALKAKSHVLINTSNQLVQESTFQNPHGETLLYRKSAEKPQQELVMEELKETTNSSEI

[19] = target: T3, Neuropeptide FF receptor 2; assay: Binding affinity to human NPFF2 receptor expressed in CHO cell membranes after 1 hr by liquid scintillation spectrophotometric counting

IC50 [1]: 0.69 nM
IC50 [2]: 10.7 nM
Ki [2]: 3.5 nM
Molecule: CCOc1nc2cccc(C(=O)O)c2n1Cc1ccc(-c2ccccc2-c2nnn[nH]2)cc1

Molecule: O=C(O)C(F)(F)F.O=C(O)C(F)(F)F.O=C(O)C(F)(F)F.[3H]CC([3H])C(=O)NCCCCNC(=O)/N=C(\N)NCCC[C@H](N)C(=O)N[C@@H](CCCNC(=N)N)C(=O)N1CCC[C@H]1C(=O)N[C@@H](Cc1ccc(O)cc1)C(=O)N[C@H](C(=O)N[C@@H](CC(C)C)C(=O)O)[C@@H](C)CC (some centres undefined)
Kd [3]: 0.58 nM
Kd [4]: 0.51 nM
Kd [5]: 0.44 nM

Molecule: O=C(O)C(F)(F)F.O=C(O)C(F)(F)F.O=C(O)C(F)(F)F.[3H]CC([3H])C(=O)NCCCCNC(=O)/N=C(\N)NCCC[C@H](NC(=O)[C@@H](N)CC(=O)O)C(=O)N[C@H](C(=O)N[C@@H](Cc1ccc(O)cc1)C(=O)N[C@H](C(=O)N[C@@H](Cc1cnc[nH]1)C(=O)N1CCC[C@H]1C(=O)N[C@@H](Cc1ccccc1)C(=O)O)[C@@H](C)CC)C(C)C (some centres undefined)
Kd [6]: 0.94 nM
Kd [7]: 1.5 nM

Molecule: CCC(=O)NCCCCNC(=O)/N=C(\N)NCCC[C@H](NC(=O)[C@@H](N)CC(=O)O)C(=O)N[C@H](C(=O)N[C@@H](Cc1ccc(O)cc1)C(=O)N[C@H](C(=O)N[C@@H](Cc1cnc[nH]1)C(=O)N1CCC[C@H]1C(=O)N[C@@H](Cc1ccccc1)C(=O)O)[C@@H](C)CC)C(C)C.O=C(O)C(F)(F)F.O=C(O)C(F)(F)F.O=C(O)C(F)(F)F (H-D[X1]VYIHPF-OH)
IC50 [2]: 2.19 nM
Ki [2]: 0.71 nM
Stability [8]: Stable
metabolised at 2 h, 50 µM [9]: < 5.5%
metabolised at 6 h, 50 µM [10]: < 2%
EC50 [11]: 1.1 nM

Molecule: CCC(=O)NCCCCNC(=O)/N=C(\N)NCCC[C@H](N)C(=O)N[C@@H](CCCNC(=N)N)C(=O)N1CCC[C@H]1C(=O)N[C@@H](Cc1ccc(O)cc1)C(=O)N[C@H](C(=O)N[C@@H](CC(C)C)C(=O)O)[C@@H](C)CC.O=C(O)C(F)(F)F.O=C(O)C(F)(F)F.O=C(O)C(F)(F)F (H-[X1]RPYIL-OH)
EC50 [12]: 2 nM
Ki [13]: 2.5 nM
Ki [14]: 0.63 nM
Stability [8]: Stable
metabolised at 6 h, 50 µM [15]: < 4%
IC50 [16]: 1.35 nM
Ki [16]: 0.47 nM
metabolised at 2 h, 50 µM [17]: < 4%

Ki [18]: 0.53 nM
Kd [19]: 0.54 nM
Molecule: H-EYWSLAAPQRF-NH2
